# Compounds with a hit are over-represented: about 2% of the library has one in this group of screens.
# PABP polyA inh = blocks human PABP binding to poly(A) RNA | P11940 | AID 2014 | inhibition, % at 35 µM | fluorescence polarization | actives 1% (n = 290,000);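 note: calls also rest on retests at 20 µM and on dose response follow-up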
# Target sequence (P11940 whole entry, looked up): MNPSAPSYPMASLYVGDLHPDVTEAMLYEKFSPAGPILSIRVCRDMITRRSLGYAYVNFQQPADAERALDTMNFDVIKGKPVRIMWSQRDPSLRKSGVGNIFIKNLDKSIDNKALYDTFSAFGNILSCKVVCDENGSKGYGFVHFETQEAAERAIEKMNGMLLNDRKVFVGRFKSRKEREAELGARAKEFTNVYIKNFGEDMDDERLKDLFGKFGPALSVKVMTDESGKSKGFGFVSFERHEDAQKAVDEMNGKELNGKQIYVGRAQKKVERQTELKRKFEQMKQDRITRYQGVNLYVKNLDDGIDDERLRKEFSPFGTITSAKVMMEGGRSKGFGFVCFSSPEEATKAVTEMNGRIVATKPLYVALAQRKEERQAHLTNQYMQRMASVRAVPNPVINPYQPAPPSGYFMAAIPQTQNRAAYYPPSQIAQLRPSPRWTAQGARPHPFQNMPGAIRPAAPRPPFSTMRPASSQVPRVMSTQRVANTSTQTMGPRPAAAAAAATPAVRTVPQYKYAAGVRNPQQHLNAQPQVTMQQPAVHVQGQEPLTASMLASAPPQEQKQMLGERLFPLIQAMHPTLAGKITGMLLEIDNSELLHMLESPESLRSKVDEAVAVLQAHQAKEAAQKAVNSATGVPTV
# eIF4H FP inh = inhibitors of RNA binding by human eIF4H; eIF4H fluorescence polarization binding assay; actives 0.94% (n = 290,000); Q15056; inhibition, % at 35 µM;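 note: calls also rest on retests at 20 µM and on dose response follow-up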
# HCV NS3 hel inh = HCV NS3 helicase inhibition; NS3 helicase DNA unwinding, Cy5 molecular beacon fluorescence; actives 0.56% (n = 290,000); AID 1800; inhibition, % at 10.9 µM;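 active = inhibition above the mean of all tested compounds plus 3 SD, set per campaign, cut at about 35% in these data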;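 note: 0% = DMSO wells and 100% = thioflavine S control wells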
#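 Measured by: Cy5 fluorescence, 0 and 60 min reads / Assay system: NS3 helicase fragment of HCV / Control set: low DMSO, high thioflavine S at 110 µM / Times: 1 h reaction at 25 °C, ATP-initiated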
# HCV core dimer = HCV core protein dimerization inhibition; TR-FRET GST/Flag-core106 dimerization, 1536-well; inhibition, % at 5 µM; actives 0.33% (n = 300,000); AID 1899;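 active = inhibition above the mean of all tested compounds plus 3 SD, set per screening campaign, cut at about 45% in these data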
#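 Assay system: Tagged HCV core106 pair (GST and Flag) | Buffer or medium: KF-containing HEPES buffer, pH 7.45, DTT, CHAPS, BSA | Also added: Eu donor and XL665 acceptor anti-tag antibodies | Dosing: One concentration, 5 µM, in 0.5% DMSO | Timing: 4 h at 22.5 °C | Technique: TR-FRET 671 and 617 nm emission | Repeats: Singlicate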
# FID counter = counter-screen for HCV NS3 helicase inhibitors: DNA intercalator displacement. DNA fluorescent intercalator displacement, fluorescence. actives 0.17% (n = 290,000). inhibition, % at 7.9 µM; in the data active = inhibition above about 37%;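 note: 0% = vehicle and 100% = reference compound; higher means more ethidium bromide displaced from hairpin DNA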
# PABP1 MLLE inh = inhibitors of microRNA-mediated deadenylation, human PABP1 MLLE binding. GST-MLLE / FITC-PAM2 fluorescence polarization. actives 0.36% (n = 360,000). P11940. inhibition, % at 20 µM; in the data active = inhibition above about 35%, passing the limit was not always enough;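 note: plate controls were DMSO wells with GST-MLLE for no effect and wells lacking GST-MLLE protein for full effect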
# * hit, by the source's call; i = inactive; ? = inconclusive; . = no result given; + = active, no number. Unless noted, the rule behind the calls is not given here.
SMILES,PABP polyA inh,eIF4H FP inh,HCV NS3 hel inh,HCV core dimer,FID counter,PABP1 MLLE inh
COc1ccccc1-c1csc(C(O)c2ccccc2)n1 (stereo unspecified),.,.,.,.,.,1
CCc1nnc(NC(=O)CSc2ccc(-c3cccs3)nn2)s1,+,?,3,3,-20,32
O=C(CNc1ccc2ccccc2c1)N/N=C/c1ccc(C(=O)O)cc1,6,10,1,-6,-38,-10
CC(O)/C=C/c1ccc2ccccc2n1 (stereo unspecified),-7,1,-4,1,2,38*
Cc1c(Cl)cnn1CC(=O)NC1C(=O)N2C(C(=O)O)=C(CSc3nnnn3C)CSC12 (stereo unspecified),-10,28,20,3,-28,30
O=C(O)c1ccc(N2C(=O)/C(=C/c3ccc(-c4ccc([N+](=O)[O-])cc4)o3)C=C2c2ccccc2)cc1,-3,33,40*,30,-31,-81
COc1ccc(OC)c2nc(-c3ccc4c(c3)OCO4)ccc12,-2,0,-10,-6,-24,-2
CCc1cccc(C)c1NC(=O)COC(=O)CSCc1ccccc1,.,.,.,.,.,-10
Cc1cccc(NC(=O)CSc2nncn2N)c1C,.,.,.,.,.,-1
O=c1ccn(C2CCCO2)c(=O)[nH]1 (stereo unspecified),.,.,.,.,.,9
COc1ccc(CNC(=O)c2c(-c3c(F)cccc3Cl)noc2C)cc1,-2,-6,-7,2,-14,-10
Cn1c(N)c(C(=O)N2CCN(c3ccccc3)CC2)c(=O)n(C)c1=O,.,.,.,.,.,-6
Cc1ccc(Cc2c(C)nc3nc(SCC(=O)NCCCN4CCCCCC4)nn3c2C)cc1,41,44,-26,94*,24,.
CCn1c(C)c(CS(=O)(=O)c2ccccc2)[nH]c1=O,-2,0,-2,-3,-1,38*
COc1cccc(=O)c2c(C)n(C)c(C)c12,34,40,12,1,-4,21
O=c1c2ccccc2[nH]c(=S)n1CC1CCCO1 (stereo unspecified),.,.,1,-7,-4,-49
CCOC1=C2[C@H](c3ccccc3)N(S(=O)(=O)c3ccc(C)cc3)[C@H](C(C)C)[C@H]2n2c(=O)n(-c3ccccc3)c(=O)n2C1,.,.,.,.,.,-1
Cc1ncc(C[n+]2csc(CCOC(=O)C34CC5CC(CC(C5)C3)C4)c2C)c(N)n1,29,19,-4,-6,6,27
CCNC(=O)C1(C)CCN(C(=O)c2ccccc2F)C1 (stereo unspecified),.,.,.,.,.,10
Cc1ccc(-c2nc3s/c(=C\c4ccco4)c(=O)n3n2)cc1,45*,82*,17,33,-8,-33
Cc1cccnc1NC(=S)NC(=O)c1cccs1,3,-4,3,-1,1,39*
C=CCNC(=O)COC(=O)c1c2c(nc3ccccc13)CCC2,36*,59*,6,40,-9,-8
CN(C=[N+](C)C)c1cccc2c1C(=O)c1ccccc1C2=O,23,?,0,-11,8,86*
Cn1cc(/C=N/NC(=O)c2ccc(C#N)cc2F)c2ccccc21,69*,4,6,-3,-3,3
COc1ccc(NC(=O)CSc2nc(O)c(Cc3ccccc3)c(=O)[nH]2)cc1,3,2,6,-2,-8,40*
SMILES,PABP polyA inh,eIF4H FP inh,HCV NS3 hel inh,HCV core dimer,FID counter,PABP1 MLLE inh
Cc1cc2ccccc2n1CCNC(=O)c1cccs1,64*,42*,-1,-14,-11,14
COc1ccccc1CNC(=O)c1cc(-c2ccccc2)n(Cc2cc(C)no2)n1,.,.,.,-23,.,3
CC1(C(=O)NCC2CCCCC2)CCN1CCc1ccccc1 (stereo unspecified),.,.,.,.,.,0
NS(=O)(=O)c1ccc(S(=O)(=O)N2CCCC(c3ccccc3)C2)cc1 (stereo unspecified),.,.,.,.,.,-7
CCN(CC)S(=O)(=O)c1cccc(NC(=O)COC(=O)c2n[nH]c(=O)c3ccccc23)c1,68*,-1,7,-1,-5,-23
N#Cc1cccc(N2[C@@H](Cc3cc4ccccc4n3Cc3ccccc3)COC[C@H]2Cc2ccc3ccccc3c2)c1,.,.,.,.,.,1
COc1ccccc1-c1noc2c1C(=O)N(Cc1cn(Cc3ccccc3)nn1)CC2,.,.,.,.,.,5
C#CCOCCOCCOCCNc1nc(N2CCN(C(=O)[C@H]([C@@H](C)CC)n3cc([C@@H](N)CO)nn3)CC2)nc(N2CCN(C(=O)[C@H](CCCCN)n3cc([C@@H](N)C(C)CC)nn3)CC2)n1 (stereo partly specified),39,28,-54,3,52*,-7
CCCCC1=CC2=C(c3ccco3)C(=O)C(C)(OC(=O)c3ccc(OC)cc3)C(=O)C2=CN1C1CCCC1 (stereo unspecified),.,.,.,59*,.,.
O=C(CN1C(=O)CSc2ncccc21)Nc1cccc(Cl)c1,8,16,12,13,-10,11
c1coc(-c2nc3ccccc3nc2-c2ccco2)c1,85*,102*,33,10,-7,32
CNc1ccc(Cl)cc1S(=O)(=O)c1ccccc1[N+](=O)[O-],.,.,.,.,.,9
O=C(O)c1cc(-c2ccco2)nc2cc3ccccc3cc12,77*,100*,19,3,-15,-3
CCn1c(N)c(C(=O)NC2CCCCC2)sc1=S,-5,2,3,-2,0,42*
CCCC(=Nc1ccccc1)C1=C(O)C(C(=O)OC)C(C)(C)CC1=O (stereo unspecified),17,-8,-5,-3,-6,-3
Cc1ccc2nccc(C(=O)N3CCCC(Nc4ccc(F)cc4)C3)c2c1 (stereo unspecified),-4,2,1,-6,-36,-13
Cc1ccc(C)c(NC(=O)CSc2ccc(-c3ccco3)nn2)c1,1,36,8,2,-19,19
Cc1nnc(NC(=O)C2c3ccccc3Oc3ccccc32)s1,91,3,-8,-11,-10,38*
O=C(O)c1ccc2nc(-c3ccccc3)c(-c3ccccc3)nc2c1,-1,-10,24,-2,-39,10
COc1ccccc1NS(=O)(=O)c1ccc(O)c(NC(=S)NCC2CCCO2)c1 (stereo unspecified),0,0,1,-6,-13,40*
O=C(O)C[C@@H]1C(=O)O[C@@H]2C(COC(=O)c3cc(O)c(O)c(O)c3)O[C@@H](OC(=O)c3cc(O)c(O)c(O)c3)[C@@H](OC(=O)c3cc(O)c(O)c4c3[C@H]1[C@H](O)C(=O)O4)[C@H]2OC(=O)c1cc(O)c(O)c(O)c1 (stereo partly specified),91*,87*,.,.,.,.
COc1ccccc1CN(Cc1cc2cc3c(cc2[nH]c1=O)OCCO3)Cc1nnnn1Cc1ccco1,41*,58*,21,2,-10,7
